Assay results pooled from the literature.
Compare with care: the assays were run in different laboratories.
Effect on: cell growth or viability

| SMILES | cell line | assay | setting | IC50 |
| --- | --- | --- | --- | --- |
| CC1(C)CCC(CN2CCN(c3ccc(C(=O)NS(=O)(=O)c4ccc(NCC5CCOCC5)c([N+](=O)[O-])c4)c(Oc4cnc5[nH]ccc5c4)c3)CC2)=C(c2ccc(Cl)cc2)C1 | MB002 | – | 7 days | > 10 µM |
| Oc1ccc(Nc2nc(-c3ccc(Cl)cc3)cs2)cc1 | WM278 | MTS | 72 h | 23.6 µM |
| COc1cc(Nc2nccc(-c3cnn4nc(OC)ccc34)n2)cc(C(F)(F)F)c1 | T84 | ATP luminescence | – | 1.3 µM |
| CN1CCN(CCOc2cc(OC3CCOCC3)c3c(Nc4c(Cl)ccc5c4OCO5)ncnc3c2)CC1 | HD-MB03 | – | 7 days | > 10 µM |
| CC(=NN=c1sc(N=Nc2ccccc2)c(C)n1C)c1c(O)c2ccccc2oc1=O | human Skin fibroblast | MTT | 48 h | > 100 µM |
| O=C(N/N=C/c1c(O)ccc2ccccc12)c1cc(-c2ccc3ccccc3c2)n[nH]1 | WM278 | MTS | 48 h | 8 µM |
| CC(=O)c1sc(=NN=C(C)c2c(O)c3ccccc3oc2=O)[nH]c1C | human Skin fibroblast | MTT | 48 h | > 100 µM |
| Cn1ncnc1[C@H]1c2n[nH]c(=O)c3cc(F)cc(c23)N[C@@H]1c1ccc(F)cc1 | MB002 | – | 7 days | 0.00373 µM |
| CC(C)C[C@H](NC(=O)[C@H](Cc1ccccc1)NC(=O)c1cnccn1)B(O)O | T84 | ATP luminescence | – | 0.018 µM |
| CC(=NN=c1scc(-c2ccccc2)n1C)c1c(O)c2ccccc2oc1=O | human Skin fibroblast | MTT | 48 h | > 100 µM |
